Measured values taken from ChEMBL document CHEMBL1139616, “Nitrone derivatives of trolox as neuroprotective agents” (Bioorg Med Chem Lett, 2005).

Key:
Assay type in all cases: functional; call rule not given here
Rattus norvegicus [1] = species on record: Rattus norvegicus; assay: In vitro inhibitory concentration against lipid peroxidation (LPO)
Method in brief: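 Brain mitochondria from male LATI Wistar rats (0.3 mg protein) in 25 mM Tris–HCl pH 7.4 with 0.2 mM ascorbic acid, with or without compound. Peroxidation started with 0.2 mM FeSO4, 60 min at 37 °C. Stopped with 20% TCA, centrifuged, supernatant boiled 20 min with 0.5% thiobarbituric acid. TBA-reactive products read at 535 nm.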

Rattus norvegicus [2] = species on record: Rattus norvegicus; assay: In vitro inhibitory concentration against Total peroxyl radical-trapping antioxidant parameter(TRAP)
Method in brief: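 Total peroxyl radical-trapping antioxidant parameter taken from spectrophotometric reading at 417 nm of the ABTS cation radical, which forms by one-electron oxidation.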

Rattus norvegicus [3] = species on record: Rattus norvegicus; assay: In vitro inhibitory concentration against hydroxyl radical (-OH)
Rattus norvegicus [4] = species on record: Rattus norvegicus; assay: In vitro inhibitory concentration against peroxynitrite (ONOO-): using pyrogallol red bleaching assay; (na: not active)
Method in brief: (§1)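 Peroxynitrite scavenging measured as pyrogallol red bleaching at 542 nm. ONOO- prepared essentially by the Hughes and Nicklin method.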

Rattus norvegicus [5] = species on record: Rattus norvegicus; assay: In vitro inhibitory concentration against NO ([…]); (na: not active)
Method in brief: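 NO generated by thermal breakdown of cupferron (0.2% in ethanol) at 40 °C. Samples at 0.3–100 mM in ethanol mixed with Griess–Ilosvay reagent (0.2% N-(1-naphthyl)ethylenediamine in 0.4 M HCl plus 2% sulfanilamide in 4 M HCl). Free NO estimated indirectly from its nitrite/nitrate products, absorbance read at 540 nm.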

Rattus norvegicus [6] = species on record: Rattus norvegicus; assay: In vitro inhibitory concentration against peroxynitrite (ONOO-): using pyrogallol red bleaching assay; method in brief: as §1
Rattus norvegicus [7] = species on record: Rattus norvegicus; assay: In vitro inhibitory concentration against hydroxyl radical (-OH); (na: not active)

Row | Compound | IC50 (Rattus norvegicus [1]) | IC50 (Rattus norvegicus [2]) | IC50 (Rattus norvegicus [3]) | IC50 (Rattus norvegicus [4]) | IC50 (Rattus norvegicus [5]) | IC50 (Rattus norvegicus [6]) | IC50 (Rattus norvegicus [7])
1 | CC(C)(C)/[N+]([O-])=C/c1ccccc1 | 16 µM | 3060 µM | 43000 µM | Not Active |  |  | 
2 | CC(C)(C)/[N+]([O-])=C/c1ccc(S(=O)(=O)[O-])cc1S(=O)(=O)[O-].[Na+].[Na+] | 5490 µM | 437 µM | 1500 µM | Not Active | Not Active |  | 
3 | COc1c(C)c(C)c2c(c1C)CCC(C)(/C=[N+](\[O-])C(C)(C)C)O2 (configuration not stated) | 23 µM | 2940 µM |  |  |  | 3700 µM | Not Active
4 | Cc1c(C)c2c(c(C)c1O)CCC(C)(/C=[N+](\[O-])C1CC1)O2 (configuration not stated) | 0.68 µM | 6 µM | 150 µM |  |  | 1100 µM | 
5 | CC(=O)Oc1c(C)c(C)c2c(c1C)CCC(C)(/C=[N+](\[O-])C(C)(C)C)O2 (configuration not stated) | 10 µM | 895 µM |  | Not Active |  |  | Not Active
6 | Cc1c(C)c2c(c(C)c1O)CCC(C)(/C=[N+](\[O-])C(C)(C)C)O2 (configuration not stated) | 2 µM | 5.5 µM | 170 µM |  |  | 3200 µM | 
7 | COc1c(C)c(C)c2c(c1C)CCC(C)(/C=[N+](\[O-])C1CC1)O2 (configuration not stated) | 20 µM | 296 µM |  |  |  | 1200 µM | Not Active
8 | CC(=O)Oc1c(C)c(C)c2c(c1C)CCC(C)(/C=[N+](\[O-])C1CC1)O2 (configuration not stated) | 3.7 µM | 117 µM |  |  |  | 590 µM | Not Active
9 | Cc1c(C)c2c(c(C)c1O)CCC(C)(C(=O)O)O2 (configuration not stated) [TROLOX] | 25 µM | 10 µM | 60 µM |  |  | 550 µM | 
